Laboratory results published in ChEMBL document CHEMBL5058577, “EUbOPEN Chemogenomics Library 2 (Multiplex)” (2022).

Tested on: U2OS
Experiment: Multiplex assay against U2OS
Type: toxicity, cell-based
Conditions: human
Method in brief: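 Per cents of healthy-nucleus cells form the tubulin, mitochondrial-mass and membrane-permeability phenotype values. Live cells were stained at seeding with Hoechst33342, BioTracker Green Microtubule Cytoskeleton Dye, MitoTracker Red and Annexin V Alexa Fluor 680. After compound addition they were imaged on a CQ1 microscope at 37°C and 5% CO2, and CellPathfinder machine-learning gating split them into Hoechst high-intensity objects or normal cells, normal cells into healthy, pyknosed or fragmented nuclei, and pyknosed cells into mitotic or apoptotic.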

[1] = 12 h, 1 µM, compound concentration 1 uM, replicate 1
[2] = 12 h, 1 µM, compound concentration 1 uM, replicate 2
[3] = 12 h, 10 µM, compound concentration 10 uM, replicate 1
[4] = 12 h, 10 µM, compound concentration 10 uM, replicate 2
[5] = 24 h, 1 µM, compound concentration 1 uM, replicate 1
[6] = 24 h, 1 µM, compound concentration 1 uM, replicate 2
[7] = 24 h, 10 µM, compound concentration 10 uM, replicate 1
[8] = 24 h, 10 µM, compound concentration 10 uM, replicate 2
[9] = 48 h, 1 µM, compound concentration 1 uM, replicate 1
[10] = 48 h, 1 µM, compound concentration 1 uM, replicate 2
[11] = 48 h, 10 µM, compound concentration 10 uM, replicate 1
[12] = 48 h, 10 µM, compound concentration 10 uM, replicate 2

Cc1sc2c(c1C)C(c1ccc(Cl)cc1)=N[C@H](CC(=O)OC(C)(C)C)c1nnc(C)n1-2
Population Apoptotic (%) [1]: 81% | Population Fragmented Nuclei (%) [1]: 28% | Population Healthy Nuclei (%) [1]: 63% | Population Hoechst High Intensity Objects (%) [1]: 2% | Population Membrane Permeable-Phenotype (%) [1]: 7% | Population Mitochondria Different-Phenotype (%) [1]: 4% | Population Mitotic Cells (%) [1]: 18% | Population Normal (%) [1]: 97% | Population Pyknosed Nuclei (%) [1]: 8% | Population Tubulin-Different-Phenotype (%) [1]: 4% | Total Cell Count [1]: 256 | Population Apoptotic (%) [2]: 71% | Population Fragmented Nuclei (%) [2]: 16% | Population Healthy Nuclei (%) [2]: 77% | Population Hoechst High Intensity Objects (%) [2]: 4% | Population Mitochondria Different-Phenotype (%) [2]: 2% | Population Mitotic Cells (%) [2]: 28% | Population Normal (%) [2]: 95% | Population Pyknosed Nuclei (%) [2]: 6% | Total Cell Count [2]: 120 | Population Apoptotic (%) [3]: 51% | Population Fragmented Nuclei (%) [3]: 32% | Population Healthy Nuclei (%) [3]: 56% | Population Hoechst High Intensity Objects (%) [3]: 2% | Population Membrane Permeable-Phenotype (%) [3]: 42% | Population Mitochondria Different-Phenotype (%) [3]: 35% | Population Mitotic Cells (%) [3]: 48% | Population Normal (%) [3]: 97% | Population Pyknosed Nuclei (%) [3]: 11% | Population Tubulin-Different-Phenotype (%) [3]: 39% | Total Cell Count [3]: 240 | Population Apoptotic (%) [4]: 90% | Population Fragmented Nuclei (%) [4]: 22% | Population Healthy Nuclei (%) [4]: 68% | Population Hoechst High Intensity Objects (%) [4]: 0% | Population Membrane Permeable-Phenotype (%) [4]: 13% | Population Mitochondria Different-Phenotype (%) [4]: 24% | Population Mitotic Cells (%) [4]: 10% | Population Normal (%) [4]: 100% | Population Pyknosed Nuclei (%) [4]: 8% | Population Tubulin-Different-Phenotype (%) [4]: 11% | Total Cell Count [4]: 118 | Population Apoptotic (%) [5]: 77% | Population Fragmented Nuclei (%) [5]: 22% | Population Healthy Nuclei (%) [5]: 69% | Population Hoechst High Intensity Objects (%) [5]: 0% | Population Membrane Permeable-Phenotype (%) [5]: 5% | Population Mitochondria Different-Phenotype (%) [5]: 1% | Population Mitotic Cells (%) [5]: 22% | Population Normal (%) [5]: 99% | Population Pyknosed Nuclei (%) [5]: 7% | Population Tubulin-Different-Phenotype (%) [5]: 1% | Total Cell Count [5]: 280 | Population Apoptotic (%) [6]: 75% | Population Fragmented Nuclei (%) [6]: 20% | Population Healthy Nuclei (%) [6]: 70% | Population Hoechst High Intensity Objects (%) [6]: 3% | Population Mitochondria Different-Phenotype (%) [6]: 2% | Population Mitotic Cells (%) [6]: 25% | Population Normal (%) [6]: 96% | Population Pyknosed Nuclei (%) [6]: 8% | Population Tubulin-Different-Phenotype (%) [6]: 2% | Total Cell Count [6]: 149 | Population Apoptotic (%) [7]: 83% | Population Fragmented Nuclei (%) [7]: 29% | Population Healthy Nuclei (%) [7]: 57% | Population Hoechst High Intensity Objects (%) [7]: 2% | Population Membrane Permeable-Phenotype (%) [7]: 17% | Population Mitochondria Different-Phenotype (%) [7]: 17% | Population Mitotic Cells (%) [7]: 16% | Population Normal (%) [7]: 97% | Population Pyknosed Nuclei (%) [7]: 13% | Population Tubulin-Different-Phenotype (%) [7]: 8% | Total Cell Count [7]: 280 | Population Apoptotic (%) [8]: 76% | Population Fragmented Nuclei (%) [8]: 24% | Population Healthy Nuclei (%) [8]: 65% | Population Hoechst High Intensity Objects (%) [8]: 0% | Population Membrane Permeable-Phenotype (%) [8]: 7% | Population Mitochondria Different-Phenotype (%) [8]: 25% | Population Mitotic Cells (%) [8]: 23% | Population Normal (%) [8]: 99% | Population Pyknosed Nuclei (%) [8]: 10% | Population Tubulin-Different-Phenotype (%) [8]: 3% | Total Cell Count [8]: 130 | Population Apoptotic (%) [9]: 77% | Population Fragmented Nuclei (%) [9]: 20% | Population Healthy Nuclei (%) [9]: 72% | Population Hoechst High Intensity Objects (%) [9]: 1% | Population Membrane Permeable-Phenotype (%) [9]: 5% | Population Mitochondria Different-Phenotype (%) [9]: 2% | Population Mitotic Cells (%) [9]: 22% | Population Normal (%) [9]: 98% | Population Pyknosed Nuclei (%) [9]: 6% | Population Tubulin-Different-Phenotype (%) [9]: 2% | Total Cell Count [9]: 415 | Population Apoptotic (%) [10]: 96% | Population Fragmented Nuclei (%) [10]: 21% | Population Healthy Nuclei (%) [10]: 64% | Population Hoechst High Intensity Objects (%) [10]: 3% | Population Membrane Permeable-Phenotype (%) [10]: 7% | Population Mitochondria Different-Phenotype (%) [10]: 7% | Population Mitotic Cells (%) [10]: 3% | Population Normal (%) [10]: 96% | Population Pyknosed Nuclei (%) [10]: 14% | Population Tubulin-Different-Phenotype (%) [10]: 5% | Total Cell Count [10]: 228 | Population Apoptotic (%) [11]: 86% | Population Fragmented Nuclei (%) [11]: 23% | Population Healthy Nuclei (%) [11]: 57% | Population Hoechst High Intensity Objects (%) [11]: 2% | Population Membrane Permeable-Phenotype (%) [11]: 11% | Population Mitochondria Different-Phenotype (%) [11]: 7% | Population Mitotic Cells (%) [11]: 13% | Population Normal (%) [11]: 97% | Population Pyknosed Nuclei (%) [11]: 18% | Population Tubulin-Different-Phenotype (%) [11]: 5% | Total Cell Count [11]: 342 | Population Apoptotic (%) [12]: 89% | Population Fragmented Nuclei (%) [12]: 20% | Population Healthy Nuclei (%) [12]: 68% | Population Hoechst High Intensity Objects (%) [12]: 1% | Population Mitochondria Different-Phenotype (%) [12]: 8% | Population Mitotic Cells (%) [12]: 10% | Population Normal (%) [12]: 98% | Population Pyknosed Nuclei (%) [12]: 11% | Population Tubulin-Different-Phenotype (%) [12]: 3% | Total Cell Count [12]: 174

CC(C)(C)c1ccc(CSc2cnn(C(C)(C)C)c(=O)c2Cl)cc1 [PYRIDABEN]
Population Apoptotic (%) [1]: 79% | Population Fragmented Nuclei (%) [1]: 28% | Population Healthy Nuclei (%) [1]: 61% | Population Hoechst High Intensity Objects (%) [1]: 3% | Population Membrane Permeable-Phenotype (%) [1]: 3% | Population Mitochondria Different-Phenotype (%) [1]: 1% | Population Mitotic Cells (%) [1]: 20% | Population Normal (%) [1]: 97% | Population Pyknosed Nuclei (%) [1]: 9% | Population Tubulin-Different-Phenotype (%) [1]: 2% | Total Cell Count [1]: 267 | Population Apoptotic (%) [2]: 63% | Population Fragmented Nuclei (%) [2]: 11% | Population Healthy Nuclei (%) [2]: 81% | Population Hoechst High Intensity Objects (%) [2]: 0% | Population Membrane Permeable-Phenotype (%) [2]: 4% | Population Mitotic Cells (%) [2]: 36% | Population Normal (%) [2]: 99% | Population Pyknosed Nuclei (%) [2]: 7% | Population Tubulin-Different-Phenotype (%) [2]: 3% | Total Cell Count [2]: 152 | Population Apoptotic (%) [3]: 83% | Population Fragmented Nuclei (%) [3]: 28% | Population Healthy Nuclei (%) [3]: 57% | Population Hoechst High Intensity Objects (%) [3]: 1% | Population Membrane Permeable-Phenotype (%) [3]: 5% | Population Mitochondria Different-Phenotype (%) [3]: 5% | Population Mitotic Cells (%) [3]: 16% | Population Normal (%) [3]: 98% | Population Pyknosed Nuclei (%) [3]: 14% | Population Tubulin-Different-Phenotype (%) [3]: 3% | Total Cell Count [3]: 209 | Population Apoptotic (%) [4]: 87% | Population Fragmented Nuclei (%) [4]: 15% | Population Healthy Nuclei (%) [4]: 73% | Population Hoechst High Intensity Objects (%) [4]: 0% | Population Mitochondria Different-Phenotype (%) [4]: 2% | Population Mitotic Cells (%) [4]: 12% | Population Normal (%) [4]: 100% | Population Pyknosed Nuclei (%) [4]: 11% | Population Tubulin-Different-Phenotype (%) [4]: 2% | Total Cell Count [4]: 141 | Population Apoptotic (%) [5]: 83% | Population Fragmented Nuclei (%) [5]: 28% | Population Healthy Nuclei (%) [5]: 58% | Population Hoechst High Intensity Objects (%) [5]: 1% | Population Membrane Permeable-Phenotype (%) [5]: 4% | Population Mitochondria Different-Phenotype (%) [5]: 1% | Population Mitotic Cells (%) [5]: 16% | Population Normal (%) [5]: 98% | Population Pyknosed Nuclei (%) [5]: 13% | Population Tubulin-Different-Phenotype (%) [5]: 1% | Total Cell Count [5]: 286 | Population Apoptotic (%) [6]: 100% | Population Fragmented Nuclei (%) [6]: 19% | Population Healthy Nuclei (%) [6]: 75% | Population Hoechst High Intensity Objects (%) [6]: 2% | Population Membrane Permeable-Phenotype (%) [6]: 3% | Population Mitotic Cells (%) [6]: 0% | Population Normal (%) [6]: 97% | Population Pyknosed Nuclei (%) [6]: 5% | Total Cell Count [6]: 186 | Population Apoptotic (%) [7]: 80% | Population Fragmented Nuclei (%) [7]: 22% | Population Healthy Nuclei (%) [7]: 61% | Population Hoechst High Intensity Objects (%) [7]: 2% | Population Membrane Permeable-Phenotype (%) [7]: 8% | Population Mitochondria Different-Phenotype (%) [7]: 3% | Population Mitotic Cells (%) [7]: 19% | Population Normal (%) [7]: 97% | Population Pyknosed Nuclei (%) [7]: 15% | Population Tubulin-Different-Phenotype (%) [7]: 6% | Total Cell Count [7]: 234 | Population Fragmented Nuclei (%) [8]: 19% | Population Healthy Nuclei (%) [8]: 68% | Population Hoechst High Intensity Objects (%) [8]: 1% | Population Membrane Permeable-Phenotype (%) [8]: 6% | Population Mitochondria Different-Phenotype (%) [8]: 1% | Population Mitotic Cells (%) [8]: 20% | Population Normal (%) [8]: 98% | Population Pyknosed Nuclei (%) [8]: 12% | Population Tubulin-Different-Phenotype (%) [8]: 2% | Total Cell Count [8]: 167 | Population Apoptotic (%) [9]: 76% | Population Fragmented Nuclei (%) [9]: 26% | Population Healthy Nuclei (%) [9]: 63% | Population Hoechst High Intensity Objects (%) [9]: 3% | Population Membrane Permeable-Phenotype (%) [9]: 6% | Population Mitochondria Different-Phenotype (%) [9]: 3% | Population Mitotic Cells (%) [9]: 23% | Population Normal (%) [9]: 96% | Population Pyknosed Nuclei (%) [9]: 9% | Population Tubulin-Different-Phenotype (%) [9]: 3% | Total Cell Count [9]: 361 | Population Apoptotic (%) [10]: 84% | Population Fragmented Nuclei (%) [10]: 19% | Population Healthy Nuclei (%) [10]: 70% | Population Hoechst High Intensity Objects (%) [10]: 6% | Population Membrane Permeable-Phenotype (%) [10]: 5% | Population Mitotic Cells (%) [10]: 15% | Population Normal (%) [10]: 93% | Population Tubulin-Different-Phenotype (%) [10]: 2% | Total Cell Count [10]: 212 | Population Apoptotic (%) [11]: 90% | Population Fragmented Nuclei (%) [11]: 20% | Population Healthy Nuclei (%) [11]: 64% | Population Hoechst High Intensity Objects (%) [11]: 4% | Population Membrane Permeable-Phenotype (%) [11]: 9% | Population Mitochondria Different-Phenotype (%) [11]: 4% | Population Mitotic Cells (%) [11]: 10% | Population Normal (%) [11]: 95% | Population Pyknosed Nuclei (%) [11]: 14% | Population Tubulin-Different-Phenotype (%) [11]: 6% | Total Cell Count [11]: 280 | Population Apoptotic (%) [12]: 95% | Population Fragmented Nuclei (%) [12]: 16% | Population Healthy Nuclei (%) [12]: 70% | Population Hoechst High Intensity Objects (%) [12]: 3% | Population Membrane Permeable-Phenotype (%) [12]: 5% | Population Mitochondria Different-Phenotype (%) [12]: 6% | Population Mitotic Cells (%) [12]: 4% | Population Normal (%) [12]: 96% | Population Pyknosed Nuclei (%) [12]: 13% | Population Tubulin-Different-Phenotype (%) [12]: 4% | Total Cell Count [12]: 191
